pIC50: −log10 of the molar value. Activity calls are given as the source filed them. The rule behind the calls is not given here.
Key:
A2780 [1] = test: Induction of apoptosis in human A2780 cells assessed as decrease in cIAP expression at 5 uM incubated for 24 hrs by proteome profiler analysis; format: functional, cell-based
Outline: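 A2780 cells treated 24 h with 5 µM, then apoptosis-related proteins read on an antibody array (Proteome Profiler human apoptosis array) per kit instructions.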

A2780 [2] = test: Induction of apoptosis in human A2780 cells assessed as plasma membrane damage at 1 to 10 uM incubated for 24 hrs by propidium iodide staining based flow cytometry; format: functional, cell-based
Outline: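 Cells exposed to PXA for 24 h, trypsinised, pelleted at 4 °C, stained with 100 µg/ml propidium iodide, diluted in sheath fluid and read by flow cytometry. Positive control was 0.2% Triton X-100 (20 min). Three experiments, mean ± SEM.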

A2780cisR [3] = test: Cell cycle arrest in human A2780cisR cells assessed as accumulation at G1 phase at 10 uM incubated for 24 hrs by propidium iodide staining based flow cytometry (reference value: 68.7%); format: functional
Outline: (§1)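 After 24 h exposure, cells washed in ice-cold PBS. About 2 million cells fixed in cold 70% ethanol at −20 °C for at least 24 h. Stained with 0.1% Triton X-100, 200 µg/ml RNase A and 20 µg/ml propidium iodide in PBS, 15 min at 37 °C in the dark. DNA content read by flow cytometry with doublet discrimination. Medium as untreated control, paclitaxel as G2/M control. Three independent experiments.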

J82 [4] = test: Induction of apoptosis in cisplatin resistant human J82 cells assessed as mitochondrial membrane potential at 1 uM incubated for 2 hrs by hoechst 33342 staining based fluorescence microscopy; format: functional, cell-based
Outline: (§2)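 J82CisR cells exposed 2 h, then labelled with TMRE and Hoechst 33342 for 20 min. TMRE signal imaged on a high-content fluorescence imaging platform. Untreated medium control and 20 µM CCCP positive control.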

A2780 [5] = test: Antiproliferative activity against human A2780 cells assessed as reduction in cell viability incubated for 72 hrs by MTT assay; format: functional, cell-based; conditions: A2780, 72 h
Outline: (§3)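 Cells seeded overnight in 96-well plates, then exposed to increasing concentrations (compound dissolved in DMSO, diluted in medium) for the stated time. MTT (5 mg/ml in PBS) added for 15 min, formazan dissolved in DMSO, absorbance read at 544 nm minus 690 nm background. IC50 = concentration giving 50% signal decrease. At least three independent experiments in triplicate.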

J82 [6] = test: Antiproliferative activity against human J82 cells assessed as reduction in cell viability incubated for 72 hrs by MTT assay; format: functional, cell-based; conditions: J82, 72 h; outline: as §3
A2780cisR [7] = test: Induction of apoptosis in human A2780cisR cells assessed as depolarization of mitochondrial membrane potential after 24 hrs by TMRE staining based flow cytometry; format: functional, cell-based
Outline: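 Cells seeded overnight; complete medium swapped for FBS-free medium just before treatment to avoid TMRE ester cleavage. Exposure to PXA for 1 h, 2 h or 24 h. TMRE staining 20 min, cells collected by trypsinisation, ΔΨm read by flow cytometry. Medium served as negative control, 20 µM CCCP as positive control. Mean ± SEM reported.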

J82 [8] = test: Potency index, ratio of cisplatin IC50 to compound IC50 for antiproliferative activity in cisplatin resistant human J82 cells assessed as reduction in cell viability incubated for 72 hrs by MTT assay; format: functional
Outline: (§4)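 Cells seeded in 96-well plates overnight, exposed 72 h to increasing concentrations. MTT (5 mg/ml) added for 15 min, formazan dissolved in DMSO, absorbance read at 544 nm with 690 nm background subtracted. IC50 is the concentration reducing signal by 50%. Three independent experiments in triplicate. CisR sublines made by weekly intermittent cisplatin exposure for 24–30 weeks.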

J82 [9] = test: Induction of apoptosis in cisplatin resistant human J82 cells assessed as depolarization of mitochondrial membrane potential at 5 to 10 uM incubated for 2 hrs by hoechst 33342 staining based fluorescence microscopy; format: functional; outline: as §2
A2780cisR [10] = test: Potency index, ratio of cisplatin IC50 to compound IC50 for antiproliferative activity in human A2780cisR cells assessed as reduction in cell viability incubated for 72 hrs by MTT assay; format: functional; outline: as §4
A2780 [11] = test: Cell cycle arrest in human A2780 cells assessed as accumulation at G1 phase at 1 uM incubated for 24 hrs by propidium iodide staining based flow cytometry (reference value: 61.8%); format: functional; outline: as §1
A2780cisR [12] = test: Induction of apoptosis in human A2780cisR cells assessed as increase in caspase 3 cleavage at 5 uM incubated for 24 hrs by proteome profiler analysis; format: functional, cell-based
Outline: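 A2780 and A2780CisR cells treated 24 h with 5 µM PXA; apoptosis-related proteins profiled with a human apoptosis antibody array following kit instructions.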

J82 [13] = test: Induction of apoptosis in cisplatin-resistant human J82 cells assessed as nuclear condensation by measuring reduced size and increased intensity of nuclei at 30 uM incubated for 24 hrs by hoechst 33342 staining based fluorescence microscopy; format: functional, cell-based
MDA-MB-231 = test: Potency index, ratio of cisplatin IC50 to compound IC50 for antiproliferative activity in human MDA-MB-231 cells assessed as reduction in cell viability incubated for 72 hrs by MTT assay; format: functional; outline: as §4
J82 [14] = test: Induction of apoptosis in human J82 cells assessed as depolarization of mitochondrial membrane potential at 5 to 10 uM incubated for 2 hrs by hoechst 33342 staining based fluorescence microscopy; format: functional
Outline: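 J82 cells treated 2 h with PXA, then labelled 20 min with TMRE plus Hoechst 33342. ΔΨm read by high-content fluorescence imaging. Untreated medium and 20 µM CCCP served as controls.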

A2780 [15] = test: Induction of apoptosis in human A2780 cells assessed as nuclear condensation by measuring reduced size and increased intensity of nuclei at 10 uM incubated for 24 hrs by hoechst 33342 staining based fluorescence microscopy; format: functional, cell-based
J82 [16] = test: Induction of apoptosis in cisplatin resistant human J82 cells assessed as depolarization of mitochondrial membrane potential incubated for 1 hr by TMRE staining based flow cytometry; format: functional, cell-based
Outline: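 Cells seeded overnight; medium switched to FBS-free just before treatment to avoid TMRE ester cleavage. Exposure 1 h, 2 h or 24 h, then TMRE staining for 20 min. Cells trypsinized, centrifuged at 4 °C and read by flow cytometry. Medium as negative control, 20 µM CCCP as positive control. […]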

## CC(=O)OC[C@]12Oc3c(-c4ccc(O)c5c4O[C@@]4(COC(C)=O)C(=C(O)C[C@@H](C)[C@H]4OC(C)=O)C5=O)ccc(O)c3C(=O)C1=C(O)C[C@@H](C)[C@H]2OC(C)=O [PHOMOXANTHONE A]
A2780 [1]
  Activity: Active
A2780 [2]
  Activity: inactive
A2780cisR [3]
  Activity: 81.1%
J82 [4]
  Activity: inactive
A2780 [5]; read-out: IC50
  pIC50: 6.24
A2780 [5]; read-out: pIC50 (converted)
  IC50: 575 nM
J82 [6]
  pIC50: 5.49
A2780cisR [7]
  Activity: Dose-dependent effect
J82 [8]
  Ratio IC50: 4
J82 [9]
  Activity: 100%
A2780cisR [10]
  Ratio IC50: 9
A2780 [11]
  Activity: 63.3%
A2780cisR [12]
  Activity: Active
J82 [13]
  Activity: Active
MDA-MB-231
  Ratio IC50: 2 - 10
J82 [14]
  Activity: 100%
A2780 [15]
  Activity: Active
J82 [16]
  Activity: Dose-dependent effect
J82 [16]; J82, 1 h
  pIC50: 5.51

— ChEMBL document CHEMBL4396943, “The tetrahydroxanthone-dimer phomoxanthone A is a strong inducer of apoptosis in cisplatin-resistant solid cancer cells” (Bioorg Med Chem, 2019)
